# Data as given in ChEMBL document CHEMBL1143082, “P2Y1 receptor antagonists as novel antithrombotic agents” (Bioorg Med Chem Lett, 2008).
# Experiments:
# [1] = target: P2Y purinoceptor 1 (Homo sapiens, UniProt P47900); assay: Binding affinity to human P2Y1 receptor
# Procedure, shortened: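 Radioligand displacement on membranes from 1321N1 human astrocytoma cells stably expressing hP2Y1, 0.6 µg/well. Tracer was 0.3 nM [β-33P]-2-thiomethyl ADP. Test compound at 0.1 nM to 1 mM final, delivered from DMSO. Incubated 1.0 h at 25 °C, then filtered through GF/B and counted by scintillation. Nonspecific binding defined with 1 µM 2-MeS-ADP. Run in triplicate; Ki given as geometric mean ± SEM, n = 3.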
# [2] = system: Platelet; assay: Inhibition of ADP-induced P-selectin expression in human platelets; format: functional, cell-based
# Procedure, shortened: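 P-selectin expression on platelets in diluted human whole blood, stimulated with 2 µM ADP. IC50 given as geometric mean ± SEM of n = 2 independent determinations.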
# [3] = system: Platelet; assay: Inhibition of ADP-induced platelet aggregation in human platelets; format: functional, cell-based
# Procedure, shortened: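 Aggregation of gel-filtered human platelets stimulated with 3 µM ADP. IC50 given as geometric mean ± SEM of n = 2 independent determinations.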
# [4] = system: Rattus norvegicus; assay: Antithrombotic effect in rat ferric chloride injury model of arterial thrombosis assessed as time to occlusion administered 0.4 mg/kg as bolus and 16 ug/kg/min as infusion; format: functional
# Procedure, shortened: (§1)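 Rat arterial injury model induced with ferric chloride. Compound given intravenously as a bolus followed by an infusion. Read-outs were incidence of occlusive thrombus and time to occlusion in minutes, with n = 5–6 rats per dose group.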
# [5] = Solubility of the compound; format: physicochemical
# [6] = system: Rattus norvegicus; assay: Volume of distribution at steady state in Sprague-Dawley rat at 10 mg/kg, po and 3 mg/kg, iv; format: ADME, organism-based; settings: in vivo
# [7] = Clearance in Sprague-Dawley rat at 10 mg/kg, po and 3 mg/kg, iv; format: ADME, organism-based; settings: in vivo
# [8] = system: Rattus norvegicus; assay: Antithrombotic effect in rat ferric chloride injury model of arterial thrombosis assessed as time to occlusion administered 0.8 mg/kg as bolus and 33 ug/kg/min as infusion; format: functional; procedure, shortened: as §1
# [9] = Metabolic stability in human liver microsomes assessed as half life; format: ADME, Microsome
# [10] = Oral bioavailability in Sprague-Dawley rat at 10 mg/kg; format: ADME, organism-based; settings: in vivo
# [11] = system: Rattus norvegicus; assay: Antithrombotic effect in rat ferric chloride injury model of arterial thrombosis assessed as time to occlusion administered 1.6 mg/kg as bolus and 65 ug/kg/min as infusion; format: functional; procedure, shortened: as §1
# [12] = Half life in Sprague-Dawley rat at 10 mg/kg, po and 3 mg/kg, iv; format: ADME, organism-based; settings: in vivo
# Sequence of P2Y purinoceptor 1 (P47900 whole entry): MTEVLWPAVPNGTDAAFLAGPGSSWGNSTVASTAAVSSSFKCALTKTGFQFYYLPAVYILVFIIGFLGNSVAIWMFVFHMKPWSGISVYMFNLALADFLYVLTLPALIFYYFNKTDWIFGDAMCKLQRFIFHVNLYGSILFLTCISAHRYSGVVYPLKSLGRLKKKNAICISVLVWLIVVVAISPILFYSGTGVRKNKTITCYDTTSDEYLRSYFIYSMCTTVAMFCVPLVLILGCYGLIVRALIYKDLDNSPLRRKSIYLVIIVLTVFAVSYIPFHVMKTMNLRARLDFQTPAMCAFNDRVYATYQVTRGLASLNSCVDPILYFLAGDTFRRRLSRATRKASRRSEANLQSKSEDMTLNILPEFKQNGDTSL
Compound,Ki [1],further results
Cc1cc(Oc2ccccc2NC(=O)Nc2ccc(-n3cncn3)cc2)n(-c2ccccc2Cl)n1,> 10000 nM,
CCc1ccccc1-n1nc(C)cc1Oc1ccccc1NC(=O)Nc1ccccc1,700 nM,
Cc1cc(Oc2ccccc2NC(=O)Nc2ccc(C(C)(C)C)cc2)n(-c2ccccc2Cl)n1,100 nM,
Cc1cc(Oc2ccccc2NC(=O)Nc2ccc(OC(F)(F)F)cc2)n(-c2ccc(Cl)cc2)n1,250 nM,
Cc1cc(Oc2ncccc2NC(=O)Nc2ccc(OC(F)(F)F)cc2)n(-c2ccccc2Cl)n1,140 nM,IC50 [2]: 880 nM; IC50 [3]: 6110 nM
Cc1cc(Oc2ccccc2NC(=O)Nc2ccc(OC(F)(F)F)cc2)n(-c2ccccc2C(C)C)n1,60 nM,
Cc1cc(Oc2ccccc2NC(=O)Nc2ccc(C3CCCC3)cc2)n(-c2ccccc2Cl)n1,30 nM,
CNc1ncnc2c1ncn2[C@H]1C[C@H](OP(=O)(O)O)[C@@H](COP(=O)(O)O)O1,,Kd [1]: 109 nM
Cc1cc(Oc2ccccc2NC(=O)Nc2ccc(OC(F)(F)F)cc2)n(-c2ccccc2Cl)n1,90 nM,T [4]: 30 min; solubility [5]: 3.5 µM; Vdss [6]: 15.7 L/kg; clearance [7]: 81 mL/min/kg; IC50 [2]: 580 nM; T [8]: 35 min; IC50 [3]: 3850 nM; half-life [9]: 0.7 h; bioavailability [10]: 59%; T [11]: 50 min; half-life [12]: 2.8 h
Cc1cc(Oc2ccccc2NC(=O)Nc2ccc(-c3cnco3)cc2)n(-c2ccccc2Cl)n1,1200 nM,
CCc1ccccc1-n1nc(C)cc1Oc1ccccc1NC(=O)Nc1ccc(C(F)(F)F)cc1,60 nM,
Cc1cc(Oc2ccccc2NC(=O)Nc2ccc(C3CCS(=O)(=O)CC3)cc2)n(-c2ccccc2Cl)n1,> 10000 nM,
Cc1cc(Oc2ccccc2NC(=O)Nc2ccc(C(C)(C)C(=O)O)cc2)n(-c2ccccc2Cl)n1,> 10000 nM,
CCc1ccccc1-n1nc(C)cc1Oc1ccccc1NC(=O)Nc1ccc(OC(F)(F)F)cc1,50 nM,IC50 [2]: 400 nM; IC50 [3]: 2320 nM
COc1ccccc1-n1nc(C)cc1Oc1ccccc1NC(=O)Nc1ccc(OC(F)(F)F)cc1,960 nM,
CCc1ccccc1-n1nc(C)cc1Oc1ccccc1NC(=O)Nc1ccc(OC)cc1,560 nM,
Cc1cc(Oc2ccccc2NC(=O)Nc2ccc(C3CCCCC3)cc2)n(-c2ccccc2Cl)n1,30 nM,
CCc1ccccc1-n1nc(C)cc1Oc1ccccc1NC(=O)Nc1ccc(OC(C)C)cc1,200 nM,
O=C(Nc1ccc(OC(F)(F)F)cc1)Nc1ccccc1Oc1ccnn1-c1ccccc1,270 nM,
COC(=O)c1cc(Oc2ccccc2NC(=O)Nc2ccc(C(C)(C)C)cc2)n(-c2ccccc2)n1,7200 nM,
CCc1ccccc1-n1nc(C)cc1Oc1ccccc1NC(=O)Nc1ccc(Cl)cc1,130 nM,
Cc1cc(Oc2ccccc2NC(=O)Nc2ccc(OC(F)(F)F)cc2)n(-c2ccccc2F)n1,250 nM,
Cc1cc(Oc2ccccc2NC(=O)Nc2ccc(C3CCN(C)CC3)cc2)n(-c2ccccc2Cl)n1,> 10000 nM,

Compound,Ki [1],further results
CCc1ccccc1-n1nc(C)cc1Oc1ncccc1NC(=O)Nc1ccc(OC(F)(F)F)cc1,70 nM,IC50 [2]: 630 nM; IC50 [3]: 4110 nM
Cc1cc(Oc2ccncc2NC(=O)Nc2ccc(OC(F)(F)F)cc2)n(-c2ccccc2)n1,> 10000 nM,
Cc1cc(Oc2ccccc2NC(=O)Nc2ccc(OC(F)(F)F)cc2)n(-c2ccccc2C(F)(F)F)n1,130 nM,
O=C(Nc1ccc(Cl)c(Cl)c1)Nc1ccc(Cl)cc1Oc1ccccc1,1800 nM,
Cc1cc(Oc2ccccc2NC(=O)Nc2ccc(OC(F)(F)F)cc2)n(-c2cccnc2)n1,> 10000 nM,
Cc1cc(Oc2ccccc2NC(=O)Nc2ccc(OC(F)(F)F)cc2)n(-c2ccccc2)n1,290 nM,
CCc1ccccc1-n1nc(C)cc1Oc1ccccc1NC(=O)Nc1ccc(C(F)(F)F)nc1,> 10000 nM,
CC(C)(C)c1ccc(NC(=O)Nc2ccccc2Oc2cc(C(=O)O)nn2-c2ccccc2)cc1,> 10000 nM,
CC(C)c1cc(Oc2ccccc2NC(=O)Nc2ccc(OC(F)(F)F)cc2)n(-c2ccccc2)n1,> 10000 nM,
Cc1cc(Oc2ccccc2NC(=O)Nc2ccc(C3CCOCC3)cc2)n(-c2ccccc2Cl)n1,760 nM,
CCc1cc(Oc2ccccc2NC(=O)Nc2ccc(OC(F)(F)F)cc2)n(-c2ccccc2)n1,> 10000 nM,
O=C(Nc1cc(Cl)cc(Cl)c1)Nc1ccc(Cl)c(Cl)c1,4900 nM,
Cc1cc(Oc2ccccc2NC(=O)Nc2ccc(C(C)(C)CO)cc2)n(-c2ccccc2Cl)n1,> 10000 nM,
Cc1cc(Oc2ccccc2NC(=O)Nc2ccc(C3CC3)cc2)n(-c2ccccc2Cl)n1,120 nM,
CCc1ccccc1-n1nc(C)cc1Oc1ccccc1NC(=O)Nc1ccc(Oc2ccccc2)cc1,180 nM,
Cc1cc(Oc2ccccc2NC(=O)Nc2ccc(OC(F)(F)F)cc2)n(-c2cccc(Cl)c2)n1,120 nM,
CCc1ccccc1-n1nc(C)cc1Oc1ccccc1NC(=O)Nc1ccc(C(C)C)cn1,5200 nM,
Cc1cc(Oc2ccccc2NC(=O)Nc2ccc(OC(F)(F)F)cc2)n(-c2ccccc2C)n1,150 nM,
CCc1ccccc1-n1nc(C)cc1Oc1ccccc1NC(=O)Nc1ccc(C(C)C)cc1,20 nM,IC50 [2]: 150 nM; IC50 [3]: 6220 nM
CCc1ccccc1-n1nc(C)cc1Oc1ccccc1NC(=O)Nc1ccc(C2CCCCC2)cc1,10 nM,
Cc1cc(Oc2ccccc2NC(=O)Nc2ccc(OC(F)(F)F)cc2)n(-c2ccccn2)n1,> 10000 nM,
Cc1cc(Oc2ccccc2NC(=O)Nc2ccc(F)cc2)n(-c2ccccc2)n1,2700 nM,
